zfTRPN1 agonist = zebrafish TRPN1 channel agonists, primary screen, cell-based, HEK293, calcium fluorescence; transient receptor potential cation channel N1 (TRPN1/NompC), Danio rerio; HEK293 zebrafish TRPN1-YFP, Fluo-8 calcium fluorescence; 100% = response to 87 µM carbachol; activation, % at 3 µM; 0.18% of 220,000 active; AID 1424, 2008;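 active = activation above its plate's cutoff, the mean activation of test wells on that plate plus 3 SD, cut at about 19% in these data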
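Material: zebrafish TRPN1-YFP in HEK293 cells; Doses: single test compound dose, 3 µM nominal, 0.3% DMSO; Timing: dye loading 1 h at 37 °C, then 30 min room temperature; Technique: intracellular calcium fluorescence with Fluo-8; Benchmarks: high carbachol 87 µM, low DMSO alone.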
TRPML3 agonist = human TRPML3 channel agonists, primary screen, cell-based, HEK293 TRPML3-YFP, Fluo-8 calcium fluorescence, 3 µM | Mucolipin-3 (Homo sapiens), Q8TDD5 | 100% = the carbachol control signal | activation, % at 3 µM | 0.29% of 220,000 active | AID 1448, 2008;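 active = activation above its plate's cutoff, the mean activation of the plate's test wells plus 3 SD, cut at about 12% in these data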
Target sequence (Q8TDD5 whole entry, looked up): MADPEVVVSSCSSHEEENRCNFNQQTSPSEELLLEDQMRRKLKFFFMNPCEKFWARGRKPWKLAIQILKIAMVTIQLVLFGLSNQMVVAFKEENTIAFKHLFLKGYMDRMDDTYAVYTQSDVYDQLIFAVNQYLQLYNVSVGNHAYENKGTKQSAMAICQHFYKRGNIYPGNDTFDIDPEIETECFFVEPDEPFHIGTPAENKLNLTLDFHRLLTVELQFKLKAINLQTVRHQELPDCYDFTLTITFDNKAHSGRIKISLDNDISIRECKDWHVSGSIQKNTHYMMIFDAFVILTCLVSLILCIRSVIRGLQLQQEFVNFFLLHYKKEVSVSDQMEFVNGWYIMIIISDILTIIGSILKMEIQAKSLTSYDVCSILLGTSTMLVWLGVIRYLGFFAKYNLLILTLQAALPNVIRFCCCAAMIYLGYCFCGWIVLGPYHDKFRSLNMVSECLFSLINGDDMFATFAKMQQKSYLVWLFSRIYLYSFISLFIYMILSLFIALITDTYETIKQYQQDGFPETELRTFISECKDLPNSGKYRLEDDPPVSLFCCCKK
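Material: TRPML3-YFP stable HEK293 cells | Dosing: One concentration, 3 µM nominal, 0.3% DMSO | Timing: 125 s total fluorescence read per well | Technique: Fluo-8 calcium dye fluorescence, ex 470-495, em 515-575 nm | Measure: Percent activation from peak-to-basal fluorescence ratio, scaled between DMSO and carbachol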
OXTR potentiator = human OXTR potentiators, primary screen, fluorescence, CHO-OTR cells, Fluo-8 calcium; Oxytocin receptor (Homo sapiens), P30559; Fluo-8 calcium fluorescence, potentiator mode; 0% = oxytocin EC15, 100% = EC100; activation, % at 3 µM; 0.061% of 320,000 active;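 active = activation above that plate's cutoff, the mean activation of tested compounds plus 3 SD, cut at about 6.6% in these data, passing the limit was not always enough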
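Assay system: CHO-OTR cells, human receptor / Also added: oxytocin at about EC15, sub-maximal agonist stimulus / Dosing: single dose, 3.0 µM nominal final compound concentration / Incubation: 6 min pre-incubation, 100 s read / Technique: Fluo-8 calcium dye fluorescence / Read-out: % activation vs EC15 and EC100 oxytocin / Benchmarks: EC15 oxytocin low, 75 nM oxytocin high / Replicates: singlicate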
OXTR agonist = human OXTR agonists, primary screen, fluorescence, CHO-OTR cells, Fluo-8 calcium. AID 2435, 2010. activation, % at 3 µM. 0.32% of 320,000 active. Fluo-8 calcium fluorescence; normalized: DMSO 0%, oxytocin 100%;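 active = activation above the mean of all tested compounds plus 3 SD, cutoff set per screening run, cut at about 20% in these data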;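 note: peak over basal fluorescence ratio from a 100 s FLIPR kinetic read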
V1aR counter = agonists of human V1a receptor, primary screen, counter-screen for OXTR agonist project, fluorescence, CHO-V1R cells | Fluo-8 calcium fluorescence, agonist mode; 0% DMSO, 100% 3 nM vasopressin | activation, % at 3 µM | Vasopressin V1a receptor (Homo sapiens), P37288 | 0.25% of 320,000 active;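 active = activation above the mean activation of all tested compounds plus 3 SD, per screening run, cut at about 20% in these data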;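 note: signal is peak over basal fluorescence ratio across a 100 second FLIPR read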
OXTR pot confirm = human OXTR potentiators, confirmation, fluorescence, CHO-OTR cells, triplicate; activation, % at 3 µM; 180 tested, under 10 active; shares compounds with OXTR potentiator; Fluo-8 calcium fluorescence, potentiation; scaled from low-dose to maximal oxytocin;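 active = mean percent activation over triplicates above a cutoff set from solvent-only control plates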;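 note: compounds tested in the presence of an EC15 dose of oxytocin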
V1R ag confirm = V1a receptor agonists, calcium signal, confirmation, Fluo-8 calcium fluorescence, CHO-V1R cells | shares compounds with V1aR counter | agonist | activation, % at 3 µM | 20% of 180 active | AID 434964, 2010;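 active = average activation exceeds primary screen hit cutoff, cut at about 21% in these data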;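 note: peak over basal fluorescence ratio during a 100 s FLIPR read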
OXTR counter = human OXTR agonists, counter-screen for V1R agonist project, fluorescence, CHO-OTR cells, triplicate. shares compounds with V1aR counter. Fluo-8 calcium fluorescence. activation, % at 3 µM. 10% of 180 active;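 active = mean activation over three repeats above the cutoff from the earlier oxytocin receptor agonist screen, cut at about 20% in these data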;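 note: peak over minimum fluorescence ratio within a 100 second FLIPR read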
Each line names hits and unclear results; the compound was inactive in the other large screens (follow-up assays come after a bar, where shown). This is a sample that favours compounds with a hit; in the whole collection about 0.58% have one here.

CCOC(=O)CSc1nc2c(sc(=S)n2-c2ccccc2OC)c(=O)n1-c1ccccc1OC	none (no result: zfTRPN1 agonist, TRPML3 agonist)
C/C(=N/NC(=O)CNS(=O)(=O)c1ccc(C)cc1)c1cccc([N+](=O)[O-])c1	none
CC(C)c1ccc(NC(=O)C2CCC(CNC(=O)[C@@H]3Cc4ccccc4CN3)CC2)cc1 (stereo partly specified)	V1aR counter 23.6 (no result: zfTRPN1 agonist, TRPML3 agonist) | V1R ag confirm inactive | OXTR counter inactive
O=C(NNC(=O)c1ccc(Br)s1)c1ccc(F)c(S(=O)(=O)N2CCOCC2)c1	none (no result: zfTRPN1 agonist, TRPML3 agonist)
CCOC(=O)Nc1ccc(C(=O)c2ccncc2)cc1	V1aR counter 20.3 (no result: zfTRPN1 agonist, TRPML3 agonist) | V1R ag confirm inactive | OXTR counter inactive
O=C(/C=C/c1cccs1)Nc1ccncc1	OXTR potentiator 12.5 | OXTR pot confirm inactive
Cc1ccc(NC(=O)COC(=O)c2nn(C)c(=O)c3ccccc23)cc1F	none (no result: zfTRPN1 agonist, TRPML3 agonist)
COc1ccc(Nc2cc(C(=O)NCCCOC(C)C)c3ccccc3n2)c(OC)c1	V1aR counter 25.4 (no result: zfTRPN1 agonist, TRPML3 agonist) | V1R ag confirm inactive | OXTR counter inactive
N#Cc1cn(-c2ccccc2)nc1-c1ccco1	OXTR potentiator 13.3 | OXTR pot confirm inactive
COc1ccc(/C=C/CN2CCC(CO)(Cc3ccccc3Cl)CC2)cc1	V1aR counter 28.1 | V1R ag confirm inactive | OXTR counter inactive
CCOC(=O)c1c(C)oc2ccc(O)c(CN(C)C)c12	none
COc1ccc(CNCc2ccco2)cc1OCc1ccccc1	none
CC1CCC(NC(=O)c2ccc3c(c2)S(=O)(=O)c2ccccc2C3=O)CC1 (stereo unspecified)	none (no result: zfTRPN1 agonist, TRPML3 agonist)
COc1ccc(N=C2SCC(=O)N2CCc2ccc(OC)c(OC)c2)cc1	none
O=c1c(O)c(-c2ccc(O)c(O)c2)oc2cc(O)cc(O)c12	OXTR potentiator 20.6 (no result: zfTRPN1 agonist, TRPML3 agonist) | OXTR pot confirm 7.2
CC(=O)c1ccc(OC(=O)c2ccc(Br)o2)cc1	none
CCN1CCCC1CNC(=O)C(=O)Nc1cccc(OC)c1 (stereo unspecified)	OXTR potentiator 13.4 | OXTR pot confirm inactive
CC(=O)Nc1ccc(N=Cc2c(O)c(C(=O)Nc3ccccc3)cc3ccccc23)cc1	V1aR counter 38.1 | V1R ag confirm 192.9 | OXTR counter 168.6
O=C(N1CCCCCC1)N1CCN(S(=O)(=O)c2ccccc2)CC1	none
Cc1[nH]c(=O)[nH]c(=O)c1S(=O)(=O)NCC12CC3CC(CC(C3)C1)C2	OXTR potentiator 11.0 | OXTR pot confirm inactive
COc1cccc(OC)c1OCC(=O)Nc1ccc(S(=O)(=O)N2CCCC2)cc1	none (no result: zfTRPN1 agonist, TRPML3 agonist)
O=C(COC(=O)C1=NN(c2ccccc2)C(=O)CC1)Nc1ccc([N+](=O)[O-])cc1C(F)(F)F	none (no result: zfTRPN1 agonist, TRPML3 agonist)
O=C(NC(c1ccccc1)c1ccccc1)C1CCCC1	OXTR potentiator 11.7 | OXTR pot confirm inactive
CCC(=O)C1CCCN(C(=O)c2ccc(OC3CCN(C(=O)CCOC)CC3)cc2)C1 (stereo unspecified)	none (no result: zfTRPN1 agonist, TRPML3 agonist)
CC(=O)c1sc(NC(=O)C=C(C)C)nc1C	OXTR potentiator 9.1 | OXTR pot confirm inactive
Cc1c(C(=O)/C=C/N(C)C)nnn1-c1ccc(Cl)cc1C#N	none
COc1ccc(Nc2nnc(-c3ccc(C)cc3)c3ccccc23)cc1C(=O)N1CCCCC1	OXTR potentiator 17.2 | OXTR pot confirm inactive
Cc1ccc(-c2ccc(=O)n(Cc3ccc(F)cc3)n2)cc1	V1aR counter 21.7 (no result: zfTRPN1 agonist, TRPML3 agonist) | V1R ag confirm inactive | OXTR counter inactive
COc1ccc(C(C)NC(=S)NCc2ccc(F)cc2)cc1 (stereo unspecified)	none (no result: zfTRPN1 agonist, TRPML3 agonist)
COc1ccc(-n2nc(C(=O)NCC(=O)NCCc3ccc(OC)c(OC)c3)c3ccccc3c2=O)cc1Cl	none (no result: zfTRPN1 agonist, TRPML3 agonist)
O=c1c2cc(F)ccc2sn1-c1ccccc1	none (no result: zfTRPN1 agonist, TRPML3 agonist)
CCc1nnc(NC(=O)COC(=O)c2cc(OC)cc(OC)c2)s1	none (no result: zfTRPN1 agonist, TRPML3 agonist)
COCCN1C(=O)/C(=C/c2ccc(N3CCCC3)cc2)SC1=S	V1aR counter 27.6 | V1R ag confirm 98.8 | OXTR counter 76.2
COc1ccc2nc(NC(=O)Cc3ccc(OC)c(S(=O)(=O)N4CCOCC4)c3)sc2c1	V1aR counter 22.8 | V1R ag confirm inactive | OXTR counter inactive
COc1ccc(C(=O)O)cc1S(=O)(=O)N(CCc1ccccc1)Cc1ccccc1	V1aR counter 25 | V1R ag confirm inactive | OXTR counter inactive
CC(C)CNC(=O)CC(=O)N/N=C/c1ccc(F)cc1	OXTR potentiator 12.2 | OXTR pot confirm inactive
COc1ccc(S(=O)(=O)N2CCCC2)cc1Br	none (no result: zfTRPN1 agonist, TRPML3 agonist)
Cc1cc(C)n(C(=O)C(C(=O)c2ccccc2)C(C)C)n1 (stereo unspecified)	OXTR potentiator 10.6 | OXTR pot confirm inactive
CC(C)(C)NC(=O)c1nn(Cc2ccccc2)c(=O)c2ccccc12	OXTR potentiator 15.2 | OXTR pot confirm inactive
CCN1C(=S)SC(=O)C1=C1C=C(C)N(Cc2ccco2)C(C)=C1	V1aR counter 24 | V1R ag confirm 23 | OXTR counter inactive
Cc1onc(-c2ccccc2)c1C(=O)NNC(=O)c1ccccc1	none (no result: zfTRPN1 agonist, TRPML3 agonist)
Cc1coc2c(C)c3oc(=O)c(CCC(=O)NCCCN4CCCC4=O)c(C)c3cc12	OXTR potentiator 12.4 (no result: zfTRPN1 agonist, TRPML3 agonist) | OXTR pot confirm inactive
CCCCC(=O)Nc1nc(C)c(C(C)=O)s1	none
COc1ccc(C(CNC(=O)c2[nH]c(C)c(C(C)=O)c2C)N2CCOCC2)cc1 (stereo unspecified)	none (no result: zfTRPN1 agonist, TRPML3 agonist)
COc1cc(S(=O)(=O)N2CCOCC2)cc(C(=O)OCC(=O)NCc2ccco2)c1OC	none (no result: zfTRPN1 agonist, TRPML3 agonist)
CCn1c(=O)c(C(=O)Nc2ccccn2)c(O)c2ccccc21	OXTR potentiator 12.4 | OXTR pot confirm inactive
O=C(O)c1ccccc1NC(=O)C1CCCO1 (stereo unspecified)	OXTR potentiator 12.3 | OXTR pot confirm inactive

High-throughput results deposited in PubChem BioAssay by The Scripps Research Institute Molecular Screening Center.
